Reference: ChEMBL document CHEMBL4152256, “Structure-activity relationship of new antimalarial 1-aryl-3-susbtituted propanol derivatives: Synthesis, preliminary toxicity profiling, parasite life cycle stage studies, target exploration, and targeted delivery” (Eur J Med Chem, 2018)
pIC50: −log10 of the molar value.

Key:
[1] = Drug internalization in liposomes assessed as zeta potential at 500 uM in presence of pH 7.4 PBS buffer solution (reference value: -16.48 mV); type: physicochemical; details: artificial membrane, pH 7.4, 500 µM
Outline: (§1)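 Zeta potential of liposomes loaded with compound (500 µM drug per 10 mM lipid), measured in the pH 4.0 citrate hydration buffer and again after buffer exchange to PBS pH 7.4; drug-free liposomes of the same lipid composition served as reference.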

Plasmodium falciparum [2] = test: (§2) Ratio of IC50 for antiplasmodial activity against Plasmodium falciparum 3D7 late stage forms infected in immunoliposome encapsulated compound pre-loaded human RBC by [3H]-hypoxanthine incorporation assay to IC50 for antiplasmodial activity against Plasmodium falciparum 3D7 late stage forms infected in human non-washed human RBC containing full drug dosages by [3H]-hypoxanthine incorporation assay; type: functional
Plasmodium falciparum [3] = test: Antiplasmodial activity against chloroquine-sensitive Plasmodium falciparum 3D7 late forms infected in human RBC using compound encapsulated in to immunoliposome targeted to GPA incubated for 15 mins followed by compound removal and further incubation for 48 hrs by [3H]-hypoxanthine incorporation assay; type: functional, organism-based; details: 3D7, Erythrocyte
[4] = Drug internalization in liposomes assessed as zeta potential at 500 uM in presence of pH 4 citrate buffer solution (reference value: -2.73 mV); type: physicochemical; details: artificial membrane, pH 4, 500 µM; outline: as §1
Plasmodium falciparum [5] = test: Antiplasmodial activity against Plasmodium falciparum 3D7 late stage forms infected in immunoliposome encapsulated compound pre-loaded human RBC by [3H]-hypoxanthine incorporation assay; type: functional, organism-based; details: 3D7, Erythrocyte
Plasmodium falciparum [6] = test: as §2, with “3D7 ring” for “3D7 late”; type: functional
[7] = Drug encapsulation in liposomes assessed as encapsulation efficiency in citrate/phosphate buffered measured after ultracentrifugation by UV/Vis spectroscopy relative to untreated control; type: physicochemical; details: artificial membrane
Outline: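 Compound loaded into DSPC:cholesterol:DSPE-PEG2000-Mal:DOPE-Rho (84.5:10:5:0.5) liposomes using a citrate (pH 4.0)/PBS pH gradient. Drug measured by UV/vis after SDS disruption at each step: citrate liposomes, after buffer exchange to PBS (chloroquine added to preformed liposomes here), and after ultracentrifugation. Encapsulation efficiency = % of drug that is encapsulated out of total drug in the sample.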

Plasmodium falciparum [8] = test: Antiplasmodial activity against chloroquine-sensitive Plasmodium falciparum 3D7 ring forms infected in human RBC incubated for 15 mins followed by compound removal and further incubation for 48 hrs by [3H]-hypoxanthine incorporation assay; type: functional, organism-based; details: 3D7, Erythrocyte
Plasmodium falciparum [9] = test: Antiplasmodial activity against Plasmodium falciparum 3D7 late stage forms infected in human non-washed human RBC containing full drug dosages by [3H]-hypoxanthine incorporation assay; type: functional, organism-based; details: 3D7, Erythrocyte
Plasmodium falciparum [10] = test: Antiplasmodial activity against Plasmodium falciparum 3D7 ring stage forms infected in human non-washed human RBC containing full drug dosages by [3H]-hypoxanthine incorporation assay; type: functional, organism-based; details: 3D7, Erythrocyte
Plasmodium falciparum [11] = test: Antiplasmodial activity against Plasmodium falciparum 3D7 ring stage forms infected in immunoliposome encapsulated compound pre-loaded human RBC by [3H]-hypoxanthine incorporation assay; type: functional, organism-based; details: 3D7, Erythrocyte
Plasmodium falciparum [12] = test: Ratio of IC50 for antiplasmodial activity against chloroquine-sensitive Plasmodium falciparum 3D7 ring forms infected in human RBC incubated for 15 mins followed by compound removal and further incubation for 48 hrs by [3H]-hypoxanthine incorporation assay to IC50 for antiplasmodial activity against chloroquine-sensitive Plasmodium falciparum 3D7 ring forms infected in human RBC using compound …; type: functional
[13] = Genotoxicity in Salmonella typhimurium TA1535 harboring pSK1002 assessed as umu gene induction at 0.0005 mg/ml in presence of Sprague-Dawley rat liver S9 fraction after by SOS/umu assay relative to control; type: toxicity, organism-based; details: salmonella enterica subsp. enterica serovar typhimurium, read-out: FC

Row | SMILES | Activity [1] [mV] | Ratio IC50 (Plasmodium falciparum [2]) | pIC50 (Plasmodium falciparum [3]) | Activity [4] [mV] | pIC50 (Plasmodium falciparum [5]) | Ratio IC50 (Plasmodium falciparum [6]) | Activity [7] [%] | pIC50 (Plasmodium falciparum [8]) | pIC50 (Plasmodium falciparum [9]) | pIC50 (Plasmodium falciparum [10]) | pIC50 (Plasmodium falciparum [11]) | Ratio IC50 (Plasmodium falciparum [12]) | fold induction at 0.0005 mg/ml [13]
1 | N#Cc1ccc(N2CCC(NCCC(O)c3ccc(F)c4ccccc34)CC2)c(C(F)(F)F)c1 (stereo in doubt; 72) | -18.2 | 1.5 | 6.76 | 8.54 | 6.35 | 2.8 | 101.4 | 6.06 | 6.52 | 6.74 | 6.29 | 5.9 | 
2 | OC(CCN1CCN(C(c2ccccc2)c2ccccc2)CC1)c1ccc(F)c(F)c1 (stereo not drawn) |  |  |  |  |  |  |  |  |  |  |  |  | 1
